Positions count from the first letter of the chain named.
What was measured:
Assay type in all cases: in vitro ADME
[1] = Kinetics of EXE reduction to 17β-DHE, pooled human liver cytosol
AKR1C3 Lys104Asn = AKR1C3 Lys104Asn (Homo sapiens, UniProt P42330, K104N); assay: Kinetics of EXE reduction to 17β-DHE, recombinant AKR1C3 Lys104Asn
AKR1C3 Arg258Cys = AKR1C3 Arg258Cys (Homo sapiens, UniProt P42330, R258C); assay: Kinetics of EXE reduction to 17β-DHE, recombinant AKR1C3 Arg258Cys
AKR1C4 = molecular target: T1, AKR1C4 (Homo sapiens, UniProt P17516); assay: Kinetics of EXE reduction to 17β-DHE, recombinant AKR1C4; conditions: wildtype AKR1C4; for VMAX: normalized to enzyme purity
T1 sequence (P17516 1-323): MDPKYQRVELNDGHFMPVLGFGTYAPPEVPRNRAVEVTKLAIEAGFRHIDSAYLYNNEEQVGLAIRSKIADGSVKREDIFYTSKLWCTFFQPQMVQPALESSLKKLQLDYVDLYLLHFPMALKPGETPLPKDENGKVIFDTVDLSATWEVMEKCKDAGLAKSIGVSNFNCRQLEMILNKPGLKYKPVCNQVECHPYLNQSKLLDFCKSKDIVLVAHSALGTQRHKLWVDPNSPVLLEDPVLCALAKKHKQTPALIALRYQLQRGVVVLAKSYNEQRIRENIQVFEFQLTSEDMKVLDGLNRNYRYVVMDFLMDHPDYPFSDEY

AKR1C4 Leu311Val = molecular target: T2, AKR1C4 Leu311Val (Homo sapiens, UniProt P17516, L311V); assay: Kinetics of EXE reduction to 17β-DHE, recombinant AKR1C4 Leu311Val
T2 sequence (P17516 1-323 L311V): T1 sequence (P17516 1-323) with L311V

CBR1 = molecular target: T3, CBR1 (Homo sapiens, UniProt P16152); assay: Kinetics of EXE reduction to 17β-DHE, recombinant CBR1; conditions: for CLINT: VMAX/KM
T3 sequence (P16152 1-277): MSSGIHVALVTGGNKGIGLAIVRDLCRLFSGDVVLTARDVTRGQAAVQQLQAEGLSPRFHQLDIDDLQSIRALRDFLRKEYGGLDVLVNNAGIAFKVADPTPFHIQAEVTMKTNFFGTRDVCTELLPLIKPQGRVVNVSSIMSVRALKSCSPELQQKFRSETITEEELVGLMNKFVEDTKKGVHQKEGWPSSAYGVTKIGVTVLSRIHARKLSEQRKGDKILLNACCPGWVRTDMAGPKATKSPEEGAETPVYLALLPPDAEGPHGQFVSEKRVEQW

[2] = Metabolite identification, overnight incubation with pooled human liver cytosol; conditions: 200 µM EXE, 18-h incubation, 7.5 µg pooled human liver cytosol, PBS pH 7.4, 37°C, NADPH regeneration system
AKR1C1 = AKR1C1 (Homo sapiens, UniProt Q04828); assay: Metabolite identification, overnight incubation with recombinant AKR1C1; conditions: 200 µM EXE, 18-h incubation, 1.5 µg recombinant AKR1C1
AKR1C1, sequence (Q04828 whole entry): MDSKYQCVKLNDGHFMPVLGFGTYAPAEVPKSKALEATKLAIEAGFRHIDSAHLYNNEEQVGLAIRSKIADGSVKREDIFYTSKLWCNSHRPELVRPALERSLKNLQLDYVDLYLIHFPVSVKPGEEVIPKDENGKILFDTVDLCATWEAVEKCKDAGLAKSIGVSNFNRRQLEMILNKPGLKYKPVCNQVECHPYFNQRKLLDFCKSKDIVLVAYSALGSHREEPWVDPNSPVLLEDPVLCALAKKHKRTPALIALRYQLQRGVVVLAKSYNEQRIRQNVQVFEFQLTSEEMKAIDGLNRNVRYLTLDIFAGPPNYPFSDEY
In short: (§1)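 Wildtype enzyme was His-tagged, expressed in E. coli BL21 (IPTG induction), Ni-NTA purified and dialysed against PBS. It was stopped with ice-cold acetonitrile and centrifuged. UPLC/ESI+ full scan (m/z 100–450) was followed by targeted MS/MS transitions. Retention times were matched to synthetic 17α/17β-dihydro standards.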

AKR1C2 = AKR1C2 (Homo sapiens, UniProt P52895); assay: Metabolite identification, overnight incubation with recombinant AKR1C2; conditions: 200 µM EXE, 18-h incubation, 1.5 µg recombinant AKR1C2
AKR1C2, sequence (P52895 whole entry): as the sequence (Q04828 whole entry) above, with T38V, R47H, L54V, C87S, V151M, R170H, Q172L counted along it
In short: as §1

AKR1C3 = AKR1C3 (Homo sapiens, UniProt P42330); assay: Metabolite identification, overnight incubation with recombinant AKR1C3; conditions: 200 µM EXE, 18-h incubation, 1.5 µg recombinant AKR1C3
AKR1C3, sequence (P42330 whole entry): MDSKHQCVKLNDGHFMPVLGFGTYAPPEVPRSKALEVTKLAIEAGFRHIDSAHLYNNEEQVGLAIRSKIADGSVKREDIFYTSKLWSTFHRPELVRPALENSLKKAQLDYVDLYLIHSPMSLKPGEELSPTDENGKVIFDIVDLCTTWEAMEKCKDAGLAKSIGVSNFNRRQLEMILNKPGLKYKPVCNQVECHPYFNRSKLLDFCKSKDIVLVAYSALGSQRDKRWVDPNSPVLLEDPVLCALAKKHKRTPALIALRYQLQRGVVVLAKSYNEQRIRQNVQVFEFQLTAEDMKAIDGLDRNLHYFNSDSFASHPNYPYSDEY
In short: as §1

AKR1C3 Lys104Asn, sequence (P42330 whole entry K104N): as the sequence (P42330 whole entry) above, with K104N counted along it
AKR1C3 Arg258Cys, sequence (P42330 whole entry R258C): as the sequence (P42330 whole entry) above, with R258C counted along it

With `C=C1C[C@@H]2[C@H](CC[C@]3(C)C(=O)CC[C@@H]23)[C@@]2(C)C=CC(=O)C=C12` [exemestane, 6-methylenandrosa-1,4-diene-3-17-dione] the “maximum rate of 17β-DHE formation (VMAX)” value ([1]; 5 µg pooled HLC, 90-min incubation, EXE 0.5–400 µM) was 21 ± 4.8 pmol/min/mg, the Km at 90 min ([1]; human, pooled human liver cytosol, pH 7.4) was 55.7 ± 1.9 µM and the Km (AKR1C3 Lys104Asn; AKR1C3 Lys104Asn (rs12387), 17β-DHE formation) was 16.8 ± 1 µM. The CLINT (AKR1C3 Lys104Asn; AKR1C3 Lys104Asn, VMAX/KM) was 0.00038 µL/min/mg, the VMAX (AKR1C3 Lys104Asn; AKR1C3 Lys104Asn, normalized to enzyme purity) was 6.4 ± 0.3 picomoles·min^−1·mg^−1 and the Km (AKR1C3 Arg258Cys; AKR1C3 Arg258Cys (rs62621365), 17β-DHE formation) was 75.8 ± 19.9 µM. For the same compound, the CLINT (AKR1C3 Arg258Cys; AKR1C3 Arg258Cys, VMAX/KM) was 3e-05 µL/min/mg, the VMAX (AKR1C3 Arg258Cys; AKR1C3 Arg258Cys, normalized to enzyme purity) was 2.3 ± 0.1 picomoles·min^−1·mg^−1 and the “affinity for EXE of AKR1C3 Arg258Cys relative to wildtype” value (AKR1C3 Arg258Cys; lower affinity (KM) than wildtype AKR1C3) was “roughly 6 fold”. For the same compound, the Km (AKR1C4; 17β-DHE formation) was 9.7 ± 1.9 µM, the CLINT (AKR1C4; VMAX/KM) was 0.00024 µL/min/mg and the VMAX (AKR1C4) was 2.3 ± 0.6 picomoles·min^−1·mg^−1. The VMAX (AKR1C4; listed as EXE) was 2.3 ± 0.6 picomoles·min^−1·mg^−1, the Km (AKR1C4 Leu311Val; AKR1C4 Leu311Val (rs17134592), 17β-DHE formation) was 11.9 ± 2 µM and the CLINT (AKR1C4 Leu311Val; AKR1C4 Leu311Val, VMAX/KM) was 0.00053 µL/min/mg. For the same compound, the VMAX (AKR1C4 Leu311Val; AKR1C4 Leu311Val, normalized to enzyme purity) was 6.3 ± 0.8 picomoles·min^−1·mg^−1, the “rate of EXE reduction by CBR1 relative to AKR1C2” value (CBR1; VMAX, faster than AKR1C2) was “about 11 fold” and the “rate of 17β-DHE formation by CBR1 relative to recombinant AKR1C enzymes” value (CBR1; more rapid than recombinant AKR1C enzymes) was 11 to 403 fold. The CLINT (CBR1; wildtype CBR1) was 0.0035 µL/min/mg, the CLINT (CBR1; wildtype CBR1, listed as EXE) was 0.0035 µL/min/mg and the VMAX (CBR1; wildtype CBR1, normalized to enzyme purity) was 928 ± 244 picomoles·min^−1·mg^−1. For the same compound, the metabolite formed [2] was 17β-DHE although a lesser amount of 17α-DHE was detected as well, the metabolites formed (AKR1C1) was “only 17β-DHE formation” and the metabolites formed (AKR1C2) was “only 17β-DHE formation”. The metabolites formed (AKR1C3) was “only 17β-DHE formation”.

From paper PMC5088049 (Pharmacogenetics and genomics, 2016)
